This note sets out measurements from ChEMBL document CHEMBL1629700, “Assessment of oritavancin serum protein binding across species” (Antimicrob Agents Chemother, 2010).

As a reminder, the MIC is the lowest concentration found to suppress growth.

Values after ≈ are worked out from the molar mass of the structure shown.

In data set [1] the test system is Staphylococcus aureus. Kind of data set: Ratio of MIC for Staphylococcus aureus ATCC 29213 grown in CAMHB medium in presence of 95% mouse serum to MIC for Staphylococcus aureus ATCC 29213 in presence of 95% mouse serum ultrafiltrate. It is filed as functional. The essentials: (§1)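 The fold increase is the mean arithmetic broth microdilution MIC in 95% serum (plus 5% CAMHB) divided by the mean MIC in 95% serum ultrafiltrate (plus 5% CAMHB). The ultrafiltrate was prepared with a 50 kDa cutoff that excludes albumin. Replicates were 8 per condition, or 4 to 8 for mouse. The same data give % bound = (1 − MIC ultrafiltrate/MIC serum) × 100.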

In data set [2] the test system is Staphylococcus aureus. Kind of data set: Ratio of MIC for Staphylococcus aureus ATCC 29213 grown in CAMHB medium in presence of 95% rat serum to MIC for Staphylococcus aureus ATCC 29213 in presence of 95% rat serum ultrafiltrate. The class given is functional. The method in brief: as §1
For data set [3], the system named is Staphylococcus aureus. Kind of data set: Ratio of MIC for Staphylococcus aureus ATCC 29213 grown in CAMHB medium in presence of 95% dog serum to MIC for Staphylococcus aureus ATCC 29213 in presence of 95% dog serum ultrafiltrate. The class given is functional. The essentials: as §1
In data set [4] the test system is Serum. Description: (§2) Protein binding in mouse serum by broth microdilution method. The class given is ADME, cell-free. The essentials:
(§3)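 Pooled serum (dog: beagle) and its ultrafiltrate (50 kDa cutoff, excludes albumin) were used. Broth microdilution MICs against S. aureus ATCC 29213 were read with arithmetic drug dilutions, made in CAMHB with 0.002% polysorbate-80, in 95% serum or 95% ultrafiltrate plus 5% CAMHB. % bound = (1 − mean MIC ultrafiltrate/mean MIC serum) × 100. Human, rat and dog used 8 replicates; mouse used 4–8.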
(Broth dilution looks for growth in wells or tubes with falling amounts of substance.)

Data set [5] can be described thus: Protein binding in human serum by broth microdilution method. The settings on record: read-out: PB (converted). The class given is ADME, cell-free. The method in brief:
as §3

The nature of data set [6]: Protein binding in rat serum by broth microdilution method. The class given is ADME, cell-free. The settings on record: read-out: PB (converted). The essentials: as §3
Data set [7] in a line: Protein binding in dog serum by broth microdilution method. The settings on record: read-out: PB (converted). It is filed as ADME, cell-free, Canis lupus familiaris. The method in brief:
as §3

For data set [8], the system named is Staphylococcus aureus. Description: Antibacterial activity against Staphylococcus aureus ATCC 29213 grown in CAMHB medium by broth microdilution method in presence of 95% dog serum ultrafiltrate. It is filed as functional. The method in brief:
(§4)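 Broth microdilution MIC run in a matrix of 95% pooled serum, or 95% serum ultrafiltrate (50 kDa cutoff filter, albumin excluded), plus 5% CAMHB. Drug dilution steps were arithmetic and prepared in CAMHB. Means came from 8 replicates per condition (mouse 4 to 8). Dog serum came from beagles.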

In data set [9] the test system is Staphylococcus aureus. Kind of data set: Antibacterial activity against Staphylococcus aureus ATCC 29213 grown in CAMHB medium by broth microdilution method in presence of 95% dog serum. It is filed as functional. The method in brief: as §4
Data set [10] deals with Staphylococcus aureus. Kind of data set: Ratio of MIC for Staphylococcus aureus ATCC 29213 grown in CAMHB medium in presence of 95% human serum to MIC for Staphylococcus aureus ATCC 29213 in presence of 95% human serum ultrafiltrate. The class given is functional. The essentials:
as §1

Data set [11] has as its system Staphylococcus aureus. Kind of data set: Antibacterial activity against Staphylococcus aureus ATCC 29213 grown in CAMHB medium by broth microdilution method in presence of 95% mouse serum ultrafiltrate. It is filed as functional. The essentials:
as §4

In data set [12] the test system is Staphylococcus aureus. Description: Antibacterial activity against Staphylococcus aureus ATCC 29213 grown in CAMHB medium by broth microdilution method in presence of 95% mouse serum. The class given is functional. The essentials: as §4
The test system of data set [13] is Staphylococcus aureus. Kind of data set: Antibacterial activity against Staphylococcus aureus ATCC 29213 grown in CAMHB medium by broth microdilution method in presence of 95% rat serum ultrafiltrate. It is filed as functional. The method in brief: as §4
Data set [14] has as its system Staphylococcus aureus. Description: Antibacterial activity against Staphylococcus aureus ATCC 29213 grown in CAMHB medium by broth microdilution method in presence of 95% rat serum. It is filed as functional. The method in brief: as §4
The test system of data set [15] is Staphylococcus aureus. Description: Antibacterial activity against Staphylococcus aureus ATCC 29213 grown in CAMHB medium by broth microdilution method. It is filed as functional. The essentials: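 MIC determined by broth microdilution under CLSI M7-A8 conditions in cation-adjusted Mueller-Hinton broth, using arithmetic drug dilution steps.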
Data set [16] concerns Staphylococcus aureus. Description: Antibacterial activity against Staphylococcus aureus ATCC 29213 grown in CAMHB medium by broth microdilution method in presence of 95% human serum ultrafiltrate. The class given is functional. The method in brief:
as §4

The test system of data set [17] is Staphylococcus aureus. Kind of data set: Antibacterial activity against Staphylococcus aureus ATCC 29213 grown in CAMHB medium by broth microdilution method in presence of 95% human serum. It is filed as functional. The essentials:
as §4

The subject of data set [18] is Staphylococcus aureus. Description: Antibacterial activity against Staphylococcus aureus ATCC 29213 grown in CAMHB medium by broth microdilution method in presence of 50 ug/ml CaCl2 and 95% human serum. It is filed as functional. The method in brief:
(§5)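 Broth microdilution MIC run in a matrix of 95% pooled serum, or 95% ultrafiltrate of that serum (50 kDa cutoff, albumin excluded), plus 5% CAMHB. Arithmetic dilutions ran from 20 to 0.3 μg/ml in CAMHB with 50 μg/ml CaCl2. Means came from 8 replicates (mouse 4 to 8). Beagle dog serum was used for dog.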

A short description of data set [19]: as §2. The settings on record: read-out: PB (converted). The class given is ADME, cell-free. The method in brief:
as §3

Data set [20] has as its system Staphylococcus aureus. Kind of data set: Antibacterial activity against Staphylococcus aureus ATCC 29213 grown in CAMHB medium by broth microdilution method in presence of 50 ug/ml CaCl2 and 95% rat serum ultrafiltrate. The class given is functional. The essentials: as §5
The test system of data set [21] is Staphylococcus aureus. Kind of data set: Antibacterial activity against Staphylococcus aureus ATCC 29213 grown in CAMHB medium by broth microdilution method in presence of 50 ug/ml CaCl2 and 95% rat serum. The class given is functional. The essentials: as §5
Data set [22] deals with Staphylococcus aureus. Kind of data set: Antibacterial activity against Staphylococcus aureus ATCC 29213 grown in CAMHB medium by broth microdilution method in presence of 50 ug/ml CaCl2 and 95% dog serum ultrafiltrate. The class given is functional. The essentials:
as §5

Data set [23] has as its system Staphylococcus aureus. Kind of data set: Antibacterial activity against Staphylococcus aureus ATCC 29213 grown in CAMHB medium by broth microdilution method in presence of 50 ug/ml CaCl2 and 95% dog serum. The class given is functional. The essentials:
as §5

Data set [24] deals with Staphylococcus aureus. Description: Antibacterial activity against Staphylococcus aureus ATCC 29213 grown in CAMHB medium by broth microdilution method in presence of 50 ug/ml CaCl2 and 95% mouse serum ultrafiltrate. It is filed as functional. The essentials: as §5
Data set [25] concerns Staphylococcus aureus. Kind of data set: Antibacterial activity against Staphylococcus aureus ATCC 29213 grown in CAMHB medium by broth microdilution method in presence of 50 ug/ml CaCl2 and 95% mouse serum. The class given is functional. The essentials:
as §5

Data set [26] has as its system Staphylococcus aureus. Kind of data set: Antibacterial activity against Staphylococcus aureus ATCC 29213 grown in CAMHB medium by broth microdilution method in presence of 50 ug/ml CaCl2. The class given is functional. The method in brief: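 Broth microdilution per CLSI M7-A8 in cation-adjusted Mueller-Hinton broth with 50 μg/ml CaCl2. Arithmetic dilution steps of 5 μg/ml from 20 to 10 μg/ml, 1 μg/ml from 10 to 2, 0.5 μg/ml from 2 to 1, and 0.1 μg/ml from 1 to 0.3 μg/ml. Mean of 8 replicates.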

The subject of data set [27] is Staphylococcus aureus. Kind of data set: Antibacterial activity against Staphylococcus aureus ATCC 29213 grown in CAMHB medium by broth microdilution method in presence of 50 ug/ml CaCl2 and 95% human serum ultrafiltrate. The class given is functional. The essentials: as §5

On to `CO/N=C(\C(=O)N[C@@H]1C(=O)N2C(C(=O)O)=C(CSc3nc(=O)c(O)nn3C)CS[C@H]12)c1csc(N)n1` [CEFTRIAXONE], for which the Ratio in [1] was determined as 1.6; in data set [2], 1.5; in data set [3], 1.3; in data set [10], 13.5. In addition, in [4], the Protein binding stood at 37.5%. For the same compound, the fraction unbound in data set [5] was 0.074; in data set [6], 0.66; in [7], 0.791. In addition, the MIC in data set [8] came to 1.09 µg/mL; in data set [9] it was 1.38 µg/mL; in data set [11] it was 3.75 µg/mL; in data set [12], 6 µg/mL; in [13], 3.88 µg/mL; in data set [14], 5.88 µg/mL. In addition, the MIC came out at 3.5 µg/mL (≈ 6.31 µM) in data set [15], 2.88 µg/mL in data set [16] and 38.8 µg/mL in data set [17].
As for `CCCCCCCCCC(=O)N[C@@H](Cc1c[nH]c2ccccc12)C(=O)N[C@H](CC(N)=O)C(=O)N[C@@H](CC(=O)O)C(=O)N[C@@H]1C(=O)NCC(=O)N[C@@H](CCCN)C(=O)N[C@@H](CC(=O)O)C(=O)N[C@H](C)C(=O)N[C@@H](CC(=O)O)C(=O)NCC(=O)N[C@H](CO)C(=O)N[C@@H]([C@H](C)CC(=O)O)C(=O)N[C@@H](CC(=O)c2ccccc2N)C(=O)O[C@@H]1C`, the MIC in data set [18] was determined as 3 µg/mL; in [20], 0.538 µg/mL; in [21] it was 1.56 µg/mL; in [22] it was 0.638 µg/mL; in [23], 2.5 µg/mL; in [24], 3 µg/mL. In addition, the figures for the MIC in data set [25], in data set [26] and in data set [27] were 12.5 µg/mL, 0.975 µg/mL and 0.513 µg/mL, respectively. Also, the Ratio turned out to be 4.2 in data set [1], 2.9 in [2], 3.9 in [3] and 5.8 in data set [10]. For the same compound, the fraction unbound in data set [19] was 0.24; in [5], 0.171; in [6], 0.344; in data set [7] it was 0.255.
